# Measured values from ChEMBL document CHEMBL1148725, “2,2,2-Trichloro-N-({2-[2-(dimethylamino)ethyl]-1,3-dioxo-2,3-dihydro-1H-benzo[de]isoquinolin- 5-yl}carbamoyl)acetamide (UNBS3157), a novel nonhematotoxic naphthalimide derivative with potent antitumor activity” (J Med Chem, 2007).
# Legend:
# [1] = Antiproliferative activity against Hs683 cells after 72 hrs by MTT assay; format: functional, cell-based, Homo sapiens, Hs 683
# Summary of the method: (§1)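 Cells cultured with each compound for three days; growth then read by the MTT colorimetric assay and reported as IC50 (µM).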
# [2] = Antiproliferative activity against U373MG cells after 72 hrs by MTT assay; format: functional, cell-based, Homo sapiens, U-373MG ATCC; summary of the method: as §1
# [3] = test system: HCT-15; experiment: Antiproliferative activity against HCT15 cells after 72 hrs by MTT assay; format: functional, cell-based, Homo sapiens; summary of the method: as §1
# [4] = test system: LoVo; experiment: Antiproliferative activity against LoVo cells after 72 hrs by MTT assay; format: functional, cell-based, Homo sapiens; summary of the method: as §1
# [5] = test system: A549; experiment: Antiproliferative activity against A549 cells after 72 hrs by MTT assay; format: functional, cell-based, Homo sapiens; summary of the method: as §1
# [6] = test system: MCF7; experiment: Antiproliferative activity against MCF7 cells after 72 hrs by MTT assay; format: functional, cell-based, Homo sapiens; conditions: Homo sapiens, MCF7, 72 h; summary of the method: as §1
# [7] = Toxicity in ip dosed B6D2F1 mouse; format: organism-based; conditions: in vivo
# Summary of the method: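 Acute MTD was set by a single i.p. dose to groups of three healthy female B6D2F1 mice, at 2.5, 5, 10, 20, 40, 80 and 160 mg/kg. The MTD is the dose just below the lowest dose that killed at least one mouse.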
# [8] = test system: L1210; experiment: Antitumor activity in L1210 cells xenografted B6D2F1 mouse at 80 mg/kg, ip relative to control; format: functional; conditions: route intraperitoneal
# Summary of the method: (§2)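 Mice grafted with L1210 leukaemia cells on day 0, then dosed i.p. four times weekly on days 1-4 and 8-11. Five mice per group. Outcome is %T/C, the median survival of treated over control. Kruskal-Wallis test followed by Dunn comparisons against control.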
# [9] = test system: L1210; experiment: Antitumor activity in L1210 cells xenografted B6D2F1 mouse at 20 mg/kg, ip relative to control; format: functional; conditions: route intraperitoneal; summary of the method: as §2
# [10] = test system: L1210; experiment: Antitumor activity in L1210 cells xenografted B6D2F1 mouse at 40 mg/kg, ip relative to control; format: functional; conditions: route intraperitoneal; summary of the method: as §2
SMILES,"IC50 ([1]; Homo sapiens, Hs 683, 72 h)","IC50 ([2]; Homo sapiens, U373 MG, 72 h)","IC50 ([3]; Homo sapiens, HCT-15, 72 h)","IC50 ([4]; Homo sapiens, LoVo, 72 h)","IC50 ([5]; Homo sapiens, A549, 72 h)",IC50 [6],MTD [7],Activity [8],Activity [9],Activity [10],IC50 ([1]; hs 683),IC50 ([2]; u-373mg atcc),IC50 ([3]; hct-15),IC50 ([4]; lovo),IC50 ([5]; a549)
CCOC(=O)CCC(=O)Nc1cc2c3c(cccc3c1)C(=O)N(CCN(C)C)C2=O,> 10 µM,> 10 µM,> 10 µM,> 10 µM,> 10 µM,> 10 µM,> 80 mg/kg,156%,–,–,–,–,–,–,–
CN(C)CCN1C(=O)c2cccc3cc(NC(=S)Nc4ccc(OC(F)(F)F)cc4)cc(c23)C1=O,6.4 µM,3.6 µM,5.9 µM,4 µM,4.3 µM,4.8 µM,40 mg/kg,171%,–,–,–,–,–,–,–
CN(C)CCN1C(=O)c2cccc3cc(NC(=O)Nc4cc5c6c(cccc6c4)C(=O)N(CCN(C)C)C5=O)cc(c23)C1=O,5 µM,3.6 µM,4.6 µM,2.8 µM,3.6 µM,4.8 µM,40 mg/kg,–,124%,–,–,–,–,–,–
CN(C)CCN1C(=O)c2cccc3cc([N+](=O)[O-])cc(c23)C1=O [MITONAFIDE],3.7 µM,1.3 µM,2.6 µM,0.4 µM,2.4 µM,–,40 mg/kg,–,193%,–,–,–,–,–,–
CCOC(=O)NC(=O)Nc1cc2c3c(cccc3c1)C(=O)N(CCN(C)C)C2=O,3.6 µM,4.1 µM,4.4 µM,7.7 µM,4.9 µM,6.3 µM,80 mg/kg,–,–,207%,–,–,–,–,–
CN(C)CCN1C(=O)c2cccc3cc(NC(=O)Nc4ccc(Cl)cc4)cc(c23)C1=O,2.8 µM,3.6 µM,3.1 µM,2 µM,1.9 µM,2.4 µM,80 mg/kg,161%,–,–,–,–,–,–,–
CN(C)CCN1C(=O)c2cccc3cc(NCc4ccccc4O[C@H]4O[C@H](CO)[C@@H](O)[C@H](O)[C@H]4O)cc(c23)C1=O,–,–,–,–,–,–,> 80 mg/kg,113%,–,–,–,–,–,–,–
CN(C)CCN1C(=O)c2cccc3cc(NC(=S)NCc4ccc5c(c4)OCO5)cc(c23)C1=O,> 10 µM,> 10 µM,> 10 µM,> 10 µM,> 10 µM,> 10 µM,> 80 mg/kg,–,–,–,–,–,–,–,–
CN(C)CCN1C(=O)c2cccc3cc(NC(=O)NC(=O)CCl)cc(c23)C1=O,3 µM,3.3 µM,4.5 µM,2.9 µM,4.1 µM,4.9 µM,20 mg/kg,–,147%,–,–,–,–,–,–
CN(C)CCN1C(=O)c2cccc3cc(NC(=O)Nc4ccc(OC(F)(F)F)cc4)cc(c23)C1=O,2.6 µM,3.1 µM,5.8 µM,3.2 µM,3.1 µM,6.5 µM,> 80 mg/kg,194%,–,–,–,–,–,–,–
CN(C)CCN1C(=O)c2cccc3cc(NCc4ccc5c(c4)OCCO5)cc(c23)C1=O,5.5 µM,7.1 µM,6.7 µM,4 µM,9.7 µM,8.9 µM,> 80 mg/kg,150%,–,–,–,–,–,–,–
CN(C)CCN1C(=O)c2cccc3cc(NC(=O)c4ccccc4)cc(c23)C1=O,5.6 µM,6 µM,8.4 µM,3.7 µM,8.5 µM,> 10 µM,40 mg/kg,–,167%,–,–,–,–,–,–
CN(C)CCN1C(=O)c2cccc3cc(NC(=O)NC(=O)c4ccccc4)cc(c23)C1=O,3 µM,3.4 µM,3.4 µM,2.1 µM,2 µM,3.6 µM,40 mg/kg,–,–,140%,–,–,–,–,–
CN(C)CCN1C(=O)c2cccc3cc(NC(=O)Nc4ccc5c(c4)OCO5)cc(c23)C1=O,5.8 µM,1.4 µM,7.7 µM,4.4 µM,5.5 µM,6.6 µM,> 80 mg/kg,187%,–,–,–,–,–,–,–
CN(C)CCN1C(=O)c2cccc3cc(NC(=S)Nc4ccc(C#N)cc4)cc(c23)C1=O,> 10 µM,9.4 µM,> 10 µM,> 10 µM,> 10 µM,> 10 µM,> 80 mg/kg,–,–,–,–,–,–,–,–
CCOC(=O)c1ccc(NC(=O)Nc2cc3c4c(cccc4c2)C(=O)N(CCN(C)C)C3=O)cc1,2.1 µM,2.1 µM,7.4 µM,1.5 µM,1.6 µM,3.1 µM,> 80 mg/kg,187%,–,–,–,–,–,–,–
CN(C)CCN1C(=O)c2cccc3cc(NC(=O)Nc4ccc(C#N)cc4)cc(c23)C1=O,5 µM,0.9 µM,9.7 µM,4.2 µM,3.5 µM,3.1 µM,> 80 mg/kg,207%,–,–,–,–,–,–,–

SMILES,"IC50 ([1]; Homo sapiens, Hs 683, 72 h)","IC50 ([2]; Homo sapiens, U373 MG, 72 h)","IC50 ([3]; Homo sapiens, HCT-15, 72 h)","IC50 ([4]; Homo sapiens, LoVo, 72 h)","IC50 ([5]; Homo sapiens, A549, 72 h)",IC50 [6],MTD [7],Activity [8],Activity [9],Activity [10],IC50 ([1]; hs 683),IC50 ([2]; u-373mg atcc),IC50 ([3]; hct-15),IC50 ([4]; lovo),IC50 ([5]; a549)
CN(C)CCN1C(=O)c2cccc3cc(NCc4ccc5c(c4)OCO5)cc(c23)C1=O.Cl,–,–,4.5 µM,3.7 µM,> 10 µM,> 10 µM,> 80 mg/kg,207%,–,–,4.5 µM,4 µM,–,–,–
COC(=O)Nc1cc2c3c(cccc3c1)C(=O)N(CCN(C)C)C2=O,3.3 µM,4.2 µM,7.2 µM,4.1 µM,5.9 µM,> 10 µM,40 mg/kg,–,–,133%,–,–,–,–,–
CN(C)CCN1C(=O)c2cccc3cc(NCc4cc5c(cc4[N+](=O)[O-])OCO5)cc(c23)C1=O.Cl,7.6 µM,> 10 µM,8 µM,5 µM,> 10 µM,> 10 µM,> 80 mg/kg,150%,–,–,–,–,–,–,–
COc1cc(/C=N\c2cc3c4c(cccc4c2)C(=O)N(CCN(C)C)C3=O)ccc1O,> 10 µM,> 10 µM,> 10 µM,> 10 µM,> 10 µM,> 10 µM,> 80 mg/kg,164%,–,–,–,–,–,–,–
CN(C)CCN1C(=O)c2cccc3cc(NCc4cc5c(cc4[N+](=O)[O-])OCO5)cc(c23)C1=O,–,–,–,–,–,–,> 80 mg/kg,157%,–,–,> 10 µM,–,> 10 µM,8.1 µM,–
CN(C)CCN1C(=O)c2cccc3cc(/N=C\c4ccc(C#N)cc4)cc(c23)C1=O,> 10 µM,4.2 µM,9.9 µM,4.1 µM,7.7 µM,7.4 µM,> 80 mg/kg,135%,–,–,–,–,–,–,–
CN(C)CCN1C(=O)c2cccc3cc(NC(=O)NCCCl)cc(c23)C1=O,4.6 µM,1 µM,5.6 µM,1.8 µM,3 µM,3.9 µM,> 80 mg/kg,–,156%,–,–,–,–,–,–
CN(C)CCN1C(=O)c2cccc3cc(NC(=O)CCCCl)cc(c23)C1=O,> 10 µM,> 10 µM,> 10 µM,10 µM,> 10 µM,> 10 µM,> 80 mg/kg,164%,–,–,–,–,–,–,–
COc1cc(/C=N\c2cc3c4c(cccc4c2)C(=O)N(CCN(C)C)C3=O)cc(OC)c1OC,> 10 µM,6.4 µM,> 10 µM,5 µM,6.7 µM,> 10 µM,> 80 mg/kg,107%,–,–,–,–,–,–,–
CN(C)CCN1C(=O)c2cccc3cc(NCc4ccccc4O[C@H]4O[C@H](CO)[C@@H](O)[C@H](O)[C@H]4O)cc(c23)C1=O.Cl,> 10 µM,> 10 µM,> 10 µM,> 10 µM,> 10 µM,> 10 µM,> 80 mg/kg,–,–,129%,–,–,–,–,–
CN(C)CCN1C(=O)c2cccc3cc(NCc4ccc5c(c4)OCO5)cc(c23)C1=O,–,–,–,–,–,–,> 80 mg/kg,–,–,140%,9.8 µM,> 10 µM,8.2 µM,4.8 µM,8.5 µM
CN(C)CCN1C(=O)c2cccc3cc(NC(=S)Nc4ccc(Cl)cc4)cc(c23)C1=O,> 10 µM,> 10 µM,> 10 µM,8.7 µM,> 10 µM,> 10 µM,> 80 mg/kg,164%,–,–,–,–,–,–,–
CN(C)CCN1C(=O)c2cccc3cccc(c23)C1=O,6.9 µM,7.5 µM,9.2 µM,4.7 µM,5.6 µM,10 µM,40 mg/kg,156%,–,–,–,–,–,–,–
CN(C)CCN1C(=O)c2cccc3cc(NC(=O)C(F)(F)F)cc(c23)C1=O,8.7 µM,8.1 µM,> 10 µM,4.5 µM,9.5 µM,9.6 µM,40 mg/kg,–,–,124%,–,–,–,–,–
CN(C)CCN1C(=O)c2cccc3cc(/N=C\c4cc(O)ccc4O)cc(c23)C1=O.Cl,–,4.7 µM,–,–,–,6.3 µM,40 mg/kg,–,–,210%,4.9 µM,–,4.3 µM,3.7 µM,3.9 µM
CN(C)CCN1C(=O)c2cccc3cc(NC=O)cc(c23)C1=O,4.8 µM,4.4 µM,4.3 µM,6.6 µM,3.9 µM,7.4 µM,> 80 mg/kg,–,–,–,–,–,–,–,–
